Results on 75 sequences are retold here after the array DNA melting data of Ke et al. (doi:10.1101/2024.01.08.574731).

Series [1] is described as follows: folding enthalpy; higher = less favourable; fluorescence melt of hairpins on a sequencing array, two-state fit. Conditions: sodium 0.088 M. In a few lines: (§1)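 Melting temperature and folding enthalpy were derived from bootstrapped two-state fits. The fitted temperatures were raised by 9.35 °C to agree with UV melts, and four replicates were combined by inverse variance. The underlying data were Cy3 fluorescence images of library hairpins, with annealed Cy3 and quencher oligos, on a sequenced MiSeq flow cell in 50 mM Na-HEPES pH 8.0, 25 mM NaCl, taken in 2.5 °C steps up to 60 °C, normalised to pre-quench Cy3 and to control constructs.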

Series [2] is described as follows: melting temperature; fluorescence melt of hairpins on a sequencing array, two-state fit, raised by 9.35 °C to match UV melts. Conditions: sodium 0.088 M. In a few lines: as §1

On to GCGAGGCGAAAGCCCGGC ((..(((....)))..)), for which the folding enthalpy in series [1] was -10.5 kcal/mol. In series [2], the Tm came to 63.8 °C.
Regarding GCGAGGCGAAAGCGCCGC (((..((....))..))), the folding enthalpy in series [1] is -12.5 kcal/mol. Further, in series [2], the Tm was found to be 63.8 °C.
On to GCGAGGCGAAAGCGTAGC ((.(.((....)).).)), for which the folding enthalpy in series [1] was -15.4 kcal/mol. Besides, the Tm in series [2] was 51 °C.
The like results for GCGAGGCGAAAGCGTGGC ((.(.((....)).).)) were, in that order, -15.2 kcal/mol and 48.9 °C.
The like results for GCGAGGCGAAAGCTGCGC (((..((....))..))) were, in that order, -29.5 kcal/mol and 65.1 °C.
The like results for GCGAGGCGTCGC ((((....)))) were, in that order, -14.7 kcal/mol and 56.6 °C.
With GCGAGGGGAAACCCCCAC (.(.(((....))).).), the folding enthalpy in series [1] was -10.9 kcal/mol. Moreover, in series [2], the Tm was determined as 28.6 °C.
Regarding GCGAGGGGAAACCCTCAC (.(((((....))))).), the folding enthalpy in series [1] is -13.7 kcal/mol. Further, the Tm in series [2] was 45.2 °C.
The like results for GCGAGGGGAAACTCTCGC (((((.(....).))))) were, in that order, -40.3 kcal/mol and 58 °C.
In the same order, the values of GCGAGTCCGAAAGGACGC (((..(((....)))))) are -9.26 kcal/mol and 53 °C.
Take GCGAGTCGAAAGACCGC (((.(((....)))))): in series [1], the folding enthalpy was -35.1 kcal/mol. The Tm in series [2] stood at 66.8 °C.
Take GCGAGTCTCGC ((((...)))): the folding enthalpy in series [1] is -19.8 kcal/mol. Moreover, in series [2], the Tm came to 50.1 °C.
The like results for GCGAGTGATCGC ((((....)))) were, in that order, -21.9 kcal/mol and 54.3 °C.
In the same order, the values of GCGAGTGGAAACACCCGC (((.(((....))).))) are -26.4 kcal/mol and 51.9 °C.
As for GCGAGTGGAAACACTTGC ((.((((....)))).)), in series [1], the folding enthalpy was -39.2 kcal/mol. Further, in series [2], the Tm was 53.6 °C.
The like results for GCGAGTTCGAAAGAACGC (((..(((....)))))) were, in that order, -11.8 kcal/mol and 49.5 °C.
Take GCGATAAGTCGC ((((....)))): the folding enthalpy in series [1] was -18.9 kcal/mol. Also, in series [2], the Tm was found to be 49.8 °C.
As for GCGATACGTCGC ((((....)))), the folding enthalpy in series [1] was -30.6 kcal/mol. The Tm in series [2] was 54.4 °C.
As for GCGATACTTCGC ((((....)))), in series [1], the folding enthalpy is -25.9 kcal/mol. Also, in series [2], the Tm came to 52.7 °C.
In the same order, the values of GCGATAGATCGC ((((....)))) are -21.7 kcal/mol and 49.7 °C.
The like results for GCGATAGCTCGC ((((....)))) were, in that order, -9.76 kcal/mol and 65.8 °C.
As to GCGATCATCGC ((((...)))), the folding enthalpy in series [1] is -19.5 kcal/mol. Moreover, the Tm in series [2] amounted to 49.6 °C.
With GCGATCGAAAGATCCCGC ((((((....)))..))), the folding enthalpy in series [1] is -17.7 kcal/mol. For the same sequence, in series [2], the Tm is 37.1 °C.
GCGATCGAAAGATCCGC ((((((....))).))): the folding enthalpy in series [1] was -28.8 kcal/mol. The Tm in series [2] came out at 52 °C.
Take GCGATCGAAAGATCTCGC ((((((....)))..))): the folding enthalpy in series [1] was -20.2 kcal/mol. In series [2], the Tm stood at 44.1 °C.
Turning to GCGATCGAAAGATGACGC ((((((....)))..))), the folding enthalpy in series [1] was -28.3 kcal/mol. Besides, the Tm in series [2] amounted to 44.1 °C.
The like results for GCGATCGAAAGATGCCGC ((((((....)))..))) were, in that order, -17 kcal/mol and 39.6 °C.
The like results for GCGATCGAAAGATGGCGC ((((((....)))..))) were, in that order, -34.8 kcal/mol and 53.2 °C.
On to GCGATCGGAAACGATCAC (.(((((....))))).), for which the folding enthalpy in series [1] is -14.7 kcal/mol. Moreover, in series [2], the Tm was 46.5 °C.
In the same order, the values of GCGATCGGAAACGGTCGC ((((.((....)).)))) are -39.1 kcal/mol and 66.8 °C.
Consider GCGATCTCGAAAGAGCGC (((..(((....)))))), for which the folding enthalpy in series [1] is -33.1 kcal/mol. Moreover, the Tm in series [2] is 56.3 °C.
With GCGATCTTCGC ((((...)))), in series [1], the folding enthalpy is -19.4 kcal/mol. Moreover, in series [2], the Tm turned out to be 51.9 °C.
Turning to GCGATGACGAAAGTCCGC (((..(((....)))))), in series [1], the folding enthalpy was -20 kcal/mol. The Tm in series [2] turned out to be 52 °C.
In the same order, the values of GCGATGACTCGC ((((....)))) are -21.7 kcal/mol and 47.2 °C.
In the same order, the values of GCGATGCATCGC ((((....)))) are -32.1 kcal/mol and 59.6 °C.
The like results for GCGATGCGAAAGCAAAGC ((..(((....)))..)) were, in that order, -32.9 kcal/mol and 61 °C.
Turning to GCGATGCGAAAGCACGC (((.(((....)))))), the folding enthalpy in series [1] is -23.4 kcal/mol. The Tm in series [2] stood at 68.4 °C.
In the same order, the values of GCGATGCGAAAGCACGGC ((..(((....)))..)) are -16.5 kcal/mol and 51.2 °C.
As to GCGATGCGAAAGCATGGC ((.((((....)))).)), the folding enthalpy in series [1] was -21.2 kcal/mol. In addition, the Tm in series [2] amounted to 64.6 °C.
In the same order, the values of GCGATGCGAAAGCCACGC (((..((....))..))) are -21.1 kcal/mol and 52.1 °C.
Consider GCGATGCGAAAGCCTCGC ((((.((....)).)))), for which, in series [1], the folding enthalpy was -40.3 kcal/mol. Further, in series [2], the Tm worked out at 64.6 °C.
In the case of GCGATGCGAAAGCCTGGC ((.(.((....)).).)), in series [1], the folding enthalpy is -11.5 kcal/mol. Besides, in series [2], the Tm amounted to 29.1 °C.
As to GCGATGCGAAAGCTGCGC (((..((....))..))), in series [1], the folding enthalpy is -22.7 kcal/mol. The Tm in series [2] worked out at 64.2 °C.
In the same order, the values of GCGATGCGAAAGCTTAGC ((.(.((....)).).)) are -23.6 kcal/mol and 56.9 °C.
With GCGATGCGAAAGCTTTGC ((.(.((....)).).)), in series [1], the folding enthalpy is -21.2 kcal/mol. Further, in series [2], the Tm stood at 46.3 °C.
The like results for GCGATGGCTCGC ((((....)))) were, in that order, -19.2 kcal/mol and 47.8 °C.
For the sequence GCGATTCGAAAGAAACGC (((.(((....))).))), the folding enthalpy in series [1] was -47.3 kcal/mol. Also, the Tm in series [2] turned out to be 55.7 °C.
In the same order, the values of GCGATTCGAAAGAAGCGC (((.(((....))).))) are -39.7 kcal/mol and 68.7 °C.
The like results for GCGATTCTTCGC ((((....)))) were, in that order, -26.1 kcal/mol and 53.5 °C.
The like results for GCGATTTCTCGC ((((....)))) were, in that order, -24.4 kcal/mol and 49.5 °C.
As for GCGATTTTCGC ((((...)))), the folding enthalpy in series [1] is -22 kcal/mol. Besides, the Tm in series [2] is 52.3 °C.
In the same order, the values of GCGCAACCGAAAGGTCGC (((..(((....)))))) are -23.9 kcal/mol and 55 °C.
In the same order, the values of GCGCAAGGAAACTCGCGC ((((.((....)).)))) are -36.1 kcal/mol and 54.6 °C.
Consider GCGCAAGGAAACTTGCAC (.(((((....))))).), for which the folding enthalpy in series [1] was -13.4 kcal/mol. In series [2], the Tm came to 46.3 °C.
For GCGCAATCGAAAGATCGC (((..(((....)))))), in series [1], the folding enthalpy was -24.1 kcal/mol. Moreover, in series [2], the Tm came out at 45.5 °C.
For GCGCACCGAAAGGTCGC (((.(((....)))))), in series [1], the folding enthalpy is -25.7 kcal/mol. Further, the Tm in series [2] was determined as 67 °C.
For the sequence GCGCACGAAAGTGATCGC ((((((....)))..))), in series [1], the folding enthalpy is -24.8 kcal/mol. The Tm in series [2] came out at 49.6 °C.
As to GCGCACGAAAGTGCCCGC ((((((....)))..))), in series [1], the folding enthalpy is -12 kcal/mol. For the same sequence, the Tm in series [2] stood at 47 °C.
On to GCGCACGGAAACGCGCGC ((((.((....)).)))), for which the folding enthalpy in series [1] was -40.6 kcal/mol. Moreover, the Tm in series [2] came to 69 °C.
In the same order, the values of GCGCAGCGAAAGCACCGC (((..((....))..))) are -8.24 kcal/mol and 45.2 °C.
Regarding GCGCAGCGAAAGCCCCGC (((..((....))..))), in series [1], the folding enthalpy is -5.72 kcal/mol. Besides, the Tm in series [2] amounted to 36.4 °C.
The like results for GCGCAGCGAAAGCCGGGC ((.(.((....)).).)) were, in that order, -8.2 kcal/mol and 41.2 °C.
In the same order, the values of GCGCAGCGAAAGCTCCGC (((.(((....))).))) are -34.1 kcal/mol and 44.7 °C.
The like results for GCGCAGCGAAAGCTTTGC ((..(((....)))..)) were, in that order, -6.59 kcal/mol and 38.8 °C.
GCGCATCGAAAGATCGC (((.(((....)))))): the folding enthalpy in series [1] was -37 kcal/mol. For the same sequence, in series [2], the Tm was 55.8 °C.
The like results for GCGCATGGAAACATACGC (((.(((....))).))) were, in that order, -40.6 kcal/mol and 49.5 °C.
For the sequence GCGCATGGAAACATGTGC ((.((((....)))).)), the folding enthalpy in series [1] was -36.5 kcal/mol. Further, in series [2], the Tm was found to be 57.1 °C.
GCGCCACGAAAGTGACGC (((.(((....))).))): in series [1], the folding enthalpy was -38.4 kcal/mol. Further, the Tm in series [2] was found to be 66 °C.
GCGCCAGGAAACTGACGC (((.(((....))).))): the folding enthalpy in series [1] is -43.1 kcal/mol. The Tm in series [2] is 56 °C.
The like results for GCGCCAGGAAACTGGCAC (.(((((....))))).) were, in that order, -12.2 kcal/mol and 47.5 °C.
Turning to GCGCCATCGAAAGATCGC (((..(((....)))))), the folding enthalpy in series [1] was -24.3 kcal/mol. Besides, in series [2], the Tm was 42.5 °C.
In the same order, the values of GCGCCCACGAAAGTGCGC (((..(((....)))))) are -35.2 kcal/mol and 56 °C.
Take GCGCCCGAAAGGGACCGC ((((((....)))..))): in series [1], the folding enthalpy was -22.7 kcal/mol. Besides, the Tm in series [2] turned out to be 50.3 °C.
In the same order, the values of GCGCCCGAAAGGGCTCGC ((((((....)))..))) are -13 kcal/mol and 52.4 °C.
In the same order, the values of GCGCCCGAAAGGGGTCGC ((((((....)))..))) are -19.5 kcal/mol and 58.3 °C.
